pIC50: −log10 of the molar value. A value given as a limit tells only on which side of the number the result lay.

Experiment [1] deals with Thrombin and coagulation factor VII (Homo sapiens) (UniProt P00734+P08709). Kind of experiment: Selectivity for coagulation factor VIIa over thrombin IIa. It counts as protein assay.
Another experiment has as its target T1, Coagulation factor VII (Homo sapiens, UniProt P08709).
T1 sequence (P08709 whole entry): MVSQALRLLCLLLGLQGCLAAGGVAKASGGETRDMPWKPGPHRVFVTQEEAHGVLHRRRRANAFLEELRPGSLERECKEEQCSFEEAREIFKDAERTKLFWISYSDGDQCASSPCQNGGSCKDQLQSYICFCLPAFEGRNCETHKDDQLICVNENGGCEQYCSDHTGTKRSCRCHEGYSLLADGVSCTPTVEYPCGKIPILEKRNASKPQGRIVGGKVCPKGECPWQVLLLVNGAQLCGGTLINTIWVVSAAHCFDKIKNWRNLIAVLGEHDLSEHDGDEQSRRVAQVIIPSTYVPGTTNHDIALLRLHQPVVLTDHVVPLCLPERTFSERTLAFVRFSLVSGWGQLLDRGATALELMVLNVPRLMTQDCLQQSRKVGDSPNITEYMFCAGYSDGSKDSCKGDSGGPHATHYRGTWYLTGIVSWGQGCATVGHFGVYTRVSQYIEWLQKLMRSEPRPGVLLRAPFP
Briefly: Inhibitory activity against tissue coagulation factor VII. The method in brief: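 Complex of recombinant soluble tissue factor (100 nM) and recombinant human Factor VIIa (2 nM). Substrate N-methylsulfonyl-D-Phe-Gly-Arg-p-nitroaniline at 0.4 mM in 5 mM CaCl2, 50 mM Tris-HCl pH 8.0, 100 mM NaCl, 0.1% BSA. Background A405 read first; after 60 min at room temperature, hydrolysis rate read at 405 nm. Duplicates at seven concentrations; IC50 is the duplicate average.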

A further experiment concerns the target Coagulation factor X (Homo sapiens, UniProt P00742). Briefly: Inhibitory activity against coagulation factor X. A digest of the protocol:
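Human Factor Xa (0.3 nM) with chromogenic substrate S-2765 (0.15 mM) in 50 mM Tris-HCl pH 8.0, 100 mM NaCl, 0.1% BSA. A405 background read taken at once, then 60 min at room temperature, then p-nitroaniline release rate at 405 nm. Duplicates at seven concentrations; % inhibition versus control; IC50 from four-parameter logistic fit, averaged over the duplicates.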

In another experiment the target is Prothrombin (Homo sapiens, UniProt P00734). Briefly: Inhibitory activity against thrombin (IIa). The method in brief:
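Human thrombin (0.28 nM) with H-D-Phe-Pip-Arg-p-nitroaniline (0.06 mM) in 50 mM Tris-HCl pH 8.0, 100 mM NaCl, 0.1% BSA. Immediate background read at 405 nm, then 60 min at room temperature before measuring p-nitroaniline release rate at 405 nm. Seven concentrations in duplicate; % inhibition versus control; IC50 by four-parameter logistic regression.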

Sequence of Coagulation factor X (P00742 41-179 limits assumed): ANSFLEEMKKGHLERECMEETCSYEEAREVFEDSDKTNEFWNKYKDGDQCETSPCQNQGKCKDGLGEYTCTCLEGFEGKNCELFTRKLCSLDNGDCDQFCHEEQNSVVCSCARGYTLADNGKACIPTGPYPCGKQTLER
Sequence of Coagulation factor X (P00742 235-488 limits assumed): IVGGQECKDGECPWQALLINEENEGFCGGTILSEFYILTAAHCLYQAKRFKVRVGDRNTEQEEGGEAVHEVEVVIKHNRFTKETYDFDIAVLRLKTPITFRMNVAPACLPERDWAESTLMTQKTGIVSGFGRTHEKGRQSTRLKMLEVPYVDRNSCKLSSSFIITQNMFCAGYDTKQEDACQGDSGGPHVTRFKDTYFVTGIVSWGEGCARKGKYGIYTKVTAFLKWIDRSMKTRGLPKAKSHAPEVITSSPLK

In general, pIC50 refers to −log10 of the IC50, conventionally taken in molar units. Read a low pIC50 as a high IC50. In turn, `N=C(N)NCCC[C@H](NC(=O)[C@H](CC1CC1)NC(=O)[C@@H](Cc1ccccc1)NS(=O)(=O)Cc1ccccc1)C(=O)c1nccs1` gave a Selectivity in experiment [1] of 11. Also, the values for the negative logarithm of the IC50 (pIC50) on Coagulation factor VII, against Coagulation factor X and against Prothrombin were 6.09, 5.67 and 5.04, respectively.

In turn, `N=C(N)NCCC[C@H](NC(=O)[C@H](Cc1ccc(F)cc1)NC(=O)[C@@H](Cc1ccccc1)NS(=O)(=O)Cc1ccccc1)C(=O)c1nccs1` registered a Selectivity in experiment [1] of 19. Moreover, the negative logarithm of the IC50 (pIC50) on Coagulation factor VII is 6.77; at Coagulation factor X it was 6.73; at Prothrombin, 5.50.

On to `N=C(N)NCCC[C@H](NC(=O)[C@H](Cc1csc2ccccc12)NC(=O)[C@@H](Cc1ccccc1)NS(=O)(=O)Cc1ccccc1)C(=O)c1nccs1`, for which, in experiment [1], the Selectivity amounted to 3. Moreover, the pIC50 is 6.30 against Coagulation factor VII, 6.82 against Coagulation factor X and 4.81 against Prothrombin.

Compound `Cc1ccc(C[C@H](NC(=O)[C@@H](Cc2ccccc2)NS(=O)(=O)Cc2ccccc2)C(=O)N[C@@H](CCCN=C(N)N)C(=O)c2nccs2)cc1` gave a Selectivity in experiment [1] of 6. For the same compound, the pIC50 at Coagulation factor VII is 5.89; against Coagulation factor X it was 6.24; at Prothrombin, 5.13.

As to `N=C(N)NCCC[C@H](NC(=O)[C@H](Cc1cccc2ccccc12)NC(=O)[C@@H](Cc1ccccc1)NS(=O)(=O)Cc1ccccc1)C(=O)c1nccs1`, the Selectivity in experiment [1] is above 5. The negative-log IC50 (pIC50) was 5.25 against Coagulation factor VII, 5.74 at Coagulation factor X and below 4.52 at Prothrombin.

In experiment [1], `CS(=O)(=O)CC[C@H](NC(=O)[C@@H](Cc1ccccc1)NS(=O)(=O)Cc1ccccc1)C(=O)N[C@@H](CCCN=C(N)N)C(=O)c1nccs1` displayed a Selectivity of 1. Moreover, the negative-log IC50 (pIC50) on Coagulation factor VII was 4.86; against Coagulation factor X, 5.70; on Prothrombin, 4.89.

As to `N=C(N)NCCC[C@H](NC(=O)[C@H](Cc1cccc(-c2ccccc2)c1)NC(=O)[C@@H](Cc1ccccc1)NS(=O)(=O)Cc1ccccc1)C(=O)c1nccs1`, in experiment [1], the Selectivity was found to be 1. Further, the pIC50 on Coagulation factor VII was 5.74; at Coagulation factor X, 5.97; against Prothrombin it was 5.77.

The values above are taken from ChEMBL document CHEMBL1145084, “Polymer-assisted solution-phase library synthesis and crystal structure of alpha-ketothiazoles as tissue factor VIIa inhibitors” (J Med Chem, 2003).
